ChEMBL document CHEMBL1158042, “Carneic acids A and B, chemotaxonomically significant antimicrobial agents from the xylariaceous ascomycete Hypoxylon carneum” (2006)
Converted amounts (≈) assume the structure as drawn. Starred links: 1 amine or outer side, 2 acyl side, 3 side chain; linkers in the order of their positions; H or OH if unused. Positions of bridges follow the written chain, without caps; N, C: chain ends. Non-standard residues stand in square brackets, D forms with d. Residues, ends and D or L forms follow the SMILES beside them. Chains are numbered I, II in the order given. Actinocin(1to9) = Cc1c2oc3c(C)ccc(C(=O)[*:2])c3nc-2c(C(=O)[*:1])c(N)c1=O; NMeV = CN[C@H](C(=O)O)C(C)C; Sar = CNCC(=O)O

Assays:
Type in all cases: functional
Bacillus subtilis = assay: Antimicrobial activity against Bacillus subtilis ATCC 6633 after 18 hrs; conditions: ATCC 6633, 18 h
In short: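 Serial broth dilution in microtiter wells. Compounds in MeOH were dispensed and the solvent evaporated in vacuo. Inoculum came from an overnight nutrient broth culture, adjusted to 10⁵ cells per mL, in NB medium. Incubation was 18 h. MIC was read as the minimal inhibitory concentration.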

Yarrowia lipolytica = assay: Antimicrobial activity against Yarrowia lipolytica HT20after 24 hrs
In short: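 Yeast tested by serial dilution in YMG medium. Compound films were left in wells after MeOH evaporation in vacuo. Inoculum came from an overnight YMG culture, adjusted to 10⁵ cells per mL. After 24 h incubation, the minimal inhibitory concentration was determined.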

Mucor hiemalis = assay: Antimicrobial activity against Mucor hiemalis DSM 63298 after 24 hrs; conditions: DSM 63298, 24 h
In short: (§1)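 Serial dilution in microtiter wells with YMG medium. Compounds in MeOH were dispensed and dried in vacuo. Spores were rinsed from well-grown 9-day-old YMG agar cultures with […], then adjusted to 10⁵ per mL. Concentrations ranged from 100 to 0.1 µg mL^-1 (eight levels). Incubation was 24 h. MIC was recorded.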

Penicillium griseofulvum = assay: Antimicrobial activity against Penicillium griseofulvum DSM 847 after 24 hrs; conditions: DSM 847, 24 h; in short: as §1
Stachybotrys chartarum = assay: Antimicrobial activity against Stachybotrys chartarum DSM 2144 after 24 hrs; conditions: DSM 2144, 24 h; in short: as §1
Trichoderma harzianum = assay: Antimicrobial activity against Trichoderma harzianum ATCC 64870 after 24 hrs; conditions: ATCC 64870, 24 h; in short: as §1

| Structure (SMILES) | MIC (Bacillus subtilis) [µg/mL] | MIC (Yarrowia lipolytica) [µg/mL] | MIC (Mucor hiemalis) [µg/mL] | MIC (Penicillium griseofulvum) [µg/mL] | MIC (Stachybotrys chartarum) [µg/mL] | MIC (Trichoderma harzianum) [µg/mL] |
| --- | --- | --- | --- | --- | --- | --- |
| C/C=C(\C)[C@H]1C(C)=C[C@@H]2[C@@H]([C@H]1/C=C/C=C/C(=O)O)[C@H](C)CC[C@H]2O [CARNEIC ACID A] | 50 (≈ 151 µM) | 25 (≈ 75.7 µM) | 12.5 (≈ 37.8 µM) | 12 (≈ 36.3 µM) | 25 (≈ 75.7 µM) | 50 (≈ 151 µM) |
| Cc1c2oc3c(C)ccc(C(=O)N[C@@H]4C(=O)N[C@H](C(C)C)C(=O)N5CCC[C@H]5C(=O)N(C)CC(=O)N(C)[C@@H](C(C)C)C(=O)O[C@@H]4C)c3nc-2c(C(=O)N[C@@H]2C(=O)N[C@H](C(C)C)C(=O)N3CCC[C@H]3C(=O)N(C)CC(=O)N(C)[C@@H](C(C)C)C(=O)O[C@@H]2C)c(N)c1=O [DACTINOMYCIN] (I: T[dV]P[Sar][NMeV] / II: T[dV]P[Sar][NMeV]; ester I:1-I:C, II:1-II:C; linker I:N-II:N via Actinocin(1to9)) | > 100 | 6.25 (≈ 4.98 µM) | 3.12 (≈ 2.49 µM) | 3.12 (≈ 2.49 µM) | 3.12 (≈ 2.49 µM) | 6.25 (≈ 4.98 µM) |
| CC1=C[C@@H]2[C@@H]([C@@H](/C=C/C=C/C(=O)O)[C@H]1/C(C)=C/CO)[C@H](C)CC[C@H]2O [CARNEIC ACID B] | 50 (≈ 144 µM) | 25 (≈ 72.2 µM) | 12.5 (≈ 36.1 µM) | 25 (≈ 72.2 µM) | 25 (≈ 72.2 µM) | 50 (≈ 144 µM) |

The next lines start with the values.

| MIC (Bacillus subtilis) [µg/mL] | MIC (Yarrowia lipolytica) [µg/mL] | MIC (Mucor hiemalis) [µg/mL] | MIC (Penicillium griseofulvum) [µg/mL] | MIC (Stachybotrys chartarum) [µg/mL] | MIC (Trichoderma harzianum) [µg/mL] | Structure (SMILES) |
| --- | --- | --- | --- | --- | --- | --- |
| 3.12 (≈ 9.33 µM) | > 100 | > 100 | > 100 | > 100 | > 100 | CC1(C)S[C@@H]2[C@H](NC(=O)Cc3ccccc3)C(=O)N2[C@H]1C(=O)O [PENICILLIN G] |
| 50 (≈ 113 µM) | 100 (≈ 225 µM) | 25 (≈ 56.3 µM) | > 100 | 100 (≈ 225 µM) | > 100 | CC(=O)OC/C=C/C1=CC2=C(CO1)C(=O)[C@](C)(O)[C@H](OC(=O)c1c(C)cc(O)cc1O)C2 [RUBIGINOSIN A] |
| 100 (≈ 314 µM) | > 100 | 100 (≈ 314 µM) | > 100 | > 100 | > 100 | Oc1cccc2c(-c3ccc(O)c4c(O)cccc34)ccc(O)c12 |
